The source made the active and inactive calls. The rule behind the calls is not given here.
What was measured:
RAW264.7 [1] = assay: Cytotoxicity against mouse RAW264.7 cells assessed as cell viability at 5 to 20 uM after 24 hrs by MTT assay; assay type: cell-based; details: raw264.7, 24 h
Method in brief: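 Cells grown in DMEM with 10% heat-inactivated FBS. Exposure to compound or 0.1% DMSO vehicle for 24 h. MTT added 1 h at 37 °C, formazan dissolved in DMSO and read at 570 nm.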

RAW264.7 [2] = assay: Antiosteoclast activity in mouse RAW264.7 cells assessed as reduction of RANKL-induced osteoclasts differentiation by measuring TRAP positive multinucleated cells after 5 days; assay type: functional, cell-based
Method in brief: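 Cells seeded 24 h, then 5 days in α-MEM with 10% FBS, RANKL 50 ng/mL and test compound. Cells fixed in 10% formalin 10 min and TRAP-stained. Multinucleated TRAP+ cells with three or more nuclei counted by light microscopy; mean ± SD, n = 5.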

RAW264.7 [3] = assay: Inhibition of RANKL-stimulated JNK phosphorylation in mouse RAW264.7 cells at 20 uM by Western blotting analysis; assay type: cell-based
Method in brief: (§1)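 Compound added 2 h before RANKL, followed by 15 min further incubation. Total cell lysates blotted on 12% SDS-PAGE for total and phosphorylated MAPKs, with milk block, primary overnight at 4 °C, HRP secondary, chemiluminescence and densitometry. At least three independent experiments.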

RAW264.7 [4] = assay: Inhibition of RANKL-stimulated ERK phosphorylation in mouse RAW264.7 cells at 20 uM by Western blotting analysis; assay type: cell-based; method in brief: as §1
[5] = molecular target: MAP kinase p38 (Mus musculus) (UniProt P47811+O08911+Q9WUI1+Q9Z1B7); assay: Inhibition of RANKL-stimulated p38 MAPK phosphorylation in mouse RAW264.7 cells at 20 uM by Western blotting analysis; assay type: cell-based; method in brief: as §1
RAW264.7 [6] = assay: Induction of nuclear accumulation of Nrf2 in RANKL-induced mouse RAW264.7 cells up to 20 uM after 3 hrs by Western blot analysis; assay type: functional, cell-based
Method in brief: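 Nuclear protein extracted with hypotonic then hypertonic (420 mM NaCl) buffers after 3 h RANKL 50 ng/mL with compound. Samples run on 12% SDS-PAGE and immunoblotted; at least three independent experiments.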

RAW264.7 [7] = assay: Antiosteoclast activity in mouse RAW264.7 cells assessed as reduction of RANKL-induced osteoclasts differentiation by measuring TRAP positive multinucleated cells after 5 days in presence of tin protoporphyrin 9 (SnPP); assay type: functional, cell-based
Method in brief: (§2)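 RANKL 50 ng/mL for 5 days in α-MEM with 10% FBS after 24 h seeding; SnPP 10 μM with test compound. TRAP+ multinucleated cells (≥3 nuclei) counted after formalin fixation and staining. TRAP activity: fixed cells in 50 mM citrate pH 4.6, 10 mM tartrate, 5 mM pNPP for 1 h, stopped with 0.1 N NaOH, A410, as % of RANKL-alone.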

RAW264.7 [8] = assay: Antiosteoclast activity in mouse RAW264.7 cells assessed as reduction of RANKL-induced osteoclasts differentiation by measuring TRAP activity after 5 days in presence of tin protoporphyrin 9 (SnPP); assay type: functional, cell-based; method in brief: as §2
RAW264.7 [9] = assay: Inhibition of NFATc1 expression in RANKL-induced mouse RAW264.7 cells at 20 uM after 24 hrs by immunofluorescence staining; assay type: functional, cell-based
Method in brief: (§3)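 Compound 20 μM, alone or with SnPP 10 μM, plus RANKL 50 ng/mL for 24 h. Nuclear NFATc1 by western blot of nuclear extracts, and by immunofluorescence: methanol-fixed cells, 4% BSA block, anti-NFATc1 1:100 overnight at 4 °C, FITC secondary, DAPI counterstain. n = 5.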

RAW264.7 [10] = assay: Inhibition of NFATc1 expression in RANKL-induced mouse RAW264.7 cells at 20 uM after 24 hrs by immunofluorescence staining in presence of tin protoporphyrin 9 (SnPP); assay type: functional, cell-based; method in brief: as §3
RAW264.7 [11] = assay: Inhibition of MMP9 activity in RANKL-induced mouse RAW264.7 cells at 20 uM after 5 days by gelatin zymography
RAW264.7 [12] = assay: Induction of HO-1 protein expression in RANKL-induced mouse RAW264.7 cells up to 20 uM after 48 hrs by Western blot analysis
RAW264.7 [13] = assay: Inhibition of RANKL-induced H2O2 production in mouse RAW264.7 cells pretreated for 2 hrs before RANKL stimulation for 10 mins
RAW264.7 [14] = assay: Inhibition of RANKL-induced superoxide anion production in mouse RAW264.7 cells pretreated for 2 hrs before RANKL stimulation for 10 mins
RAW264.7 [15] = assay: Inhibition of MMP9 activity in RANKL-induced mouse RAW264.7 cells at 20 uM after 5 days by gelatin zymography in presence of tin protoporphyrin 9 (SnPP)

SMILES: C=CCc1ccc(O)c(-c2cc(CC=C)ccc2O)c1 [MAGNOLOL]
- Activity (RAW264.7 [1]): Non-toxic
- Activity (RAW264.7 [2]): Dose-dependent effect
- inhibition (RAW264.7 [3]): Active
- inhibition (RAW264.7 [4]): Active
- inhibition [5]: Active
- Activity (RAW264.7 [6]): Active
- Activity (RAW264.7 [7]): inactive
- Activity (RAW264.7 [8]): inactive
- inhibition (RAW264.7 [9]): Active
- inhibition (RAW264.7 [10]): inactive
- inhibition (RAW264.7 [11]): Active
- Activity (RAW264.7 [12]): Active
- inhibition (RAW264.7 [13]): Dose-dependent effect
- inhibition (RAW264.7 [14]): Dose-dependent effect
- inhibition (RAW264.7 [15]): inactive

Reference: ChEMBL document CHEMBL3393011, “Magnolol Inhibits RANKL-induced osteoclast differentiation of raw 264.7 macrophages through heme oxygenase-1-dependent inhibition of NFATc1 expression” (J Nat Prod, 2015)
